Source: PubChem
MEKK2wt PB1 HTS = modulators of MEK5 binding to wildtype MEKK2, primary screen, biochemical, multiplex bead flow cytometry, Alexa488-MEK5; Mitogen-activated protein kinase kinase kinase 2 (Homo sapiens), Q9Y2U5; Alexa488-MEK5 binding to MEKK2 WT; actives lie on both sides; binding response (% of control), % at 10 µM; hit rate 1.1% among 290,000; AID 1531, 2009; in the data active = binding response below about 67% or above about 130%
ABCB1 block = ABCB1 efflux pump inhibitors, primary screen, cell-based, multiplex, flow cytometry, ABCG2 counter-screen; CCRF-Adr cells, JC-1 efflux; inhibition, % at 6.6 µM; hit rate 0.067% among 190,000; AID 1326, 2008; ATP-dependent translocase ABCB1 (Homo sapiens), P08183; in the data active = inhibition above about 40%;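 also: 0% = vehicle and 100% = reference inhibitor; higher value means more JC-1 retained so stronger ABCB1 efflux block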
MEKK3 PB1 HTS = modulators of MEKK3-MEK5 PB1 binding, primary screen, biochemical, wildtype MEKK3, multiplex bead flow cytometry, Alexa488-MEK5; hit rate 1.4% among 290,000; bead-based flow cytometry, Alexa488-MEK5 binding to MEKK3; actives lie on both sides; 0 = blocked by unlabeled MEK5, 100 = vehicle; binding response (% of control), % at 10 µM;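 active = binding response more than 3 SD above or below the average of its plate-row segment, actives on both sides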;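 also: Alexa488 bead fluorescence after subtracting the streptavidin-only scavenger bead signal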
WT yeast gro inh = growth inhibition of WT strain, primary screen, mitochondrial fusion inhibitor project, WT and mutant strains, chemical genetic. mitochondrial fusion phenotypic screen. inhibition, % at 10 µM. hit rate 2.1% among 190,000; in the data active = inhibition above about 58%; tested in S. cerevisiae
MEKK2 mut-MEK5 = MEK5 binding signal on mutant MEKK2 PB1, primary screen, biochemical, multiplex bead flow cytometry, Alexa488-MEK5; Alexa488-MEK5 binding to MEKK2 mutant; percent response, % at 10 µM; hit rate 0.35% among 290,000; in the data active = percent response above about 24%, passing the limit was not always enough
ABCG2 inh = ABCG2 efflux pump inhibitors, primary screen, multiplex with ABCB1, IgMXP3 cells, flow cytometry | Broad substrate specificity ATP-binding cassette transporter ABCG2 (Homo sapiens), Q9UNQ0 | inhibition, % at 6.6 µM | JC-1 efflux | hit rate 0.1% among 190,000;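 active = inhibition above 80%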;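 also: 0% = DMSO and 100% = nicardipine control wells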
Target sequence (Q9UNQ0 whole entry, looked up): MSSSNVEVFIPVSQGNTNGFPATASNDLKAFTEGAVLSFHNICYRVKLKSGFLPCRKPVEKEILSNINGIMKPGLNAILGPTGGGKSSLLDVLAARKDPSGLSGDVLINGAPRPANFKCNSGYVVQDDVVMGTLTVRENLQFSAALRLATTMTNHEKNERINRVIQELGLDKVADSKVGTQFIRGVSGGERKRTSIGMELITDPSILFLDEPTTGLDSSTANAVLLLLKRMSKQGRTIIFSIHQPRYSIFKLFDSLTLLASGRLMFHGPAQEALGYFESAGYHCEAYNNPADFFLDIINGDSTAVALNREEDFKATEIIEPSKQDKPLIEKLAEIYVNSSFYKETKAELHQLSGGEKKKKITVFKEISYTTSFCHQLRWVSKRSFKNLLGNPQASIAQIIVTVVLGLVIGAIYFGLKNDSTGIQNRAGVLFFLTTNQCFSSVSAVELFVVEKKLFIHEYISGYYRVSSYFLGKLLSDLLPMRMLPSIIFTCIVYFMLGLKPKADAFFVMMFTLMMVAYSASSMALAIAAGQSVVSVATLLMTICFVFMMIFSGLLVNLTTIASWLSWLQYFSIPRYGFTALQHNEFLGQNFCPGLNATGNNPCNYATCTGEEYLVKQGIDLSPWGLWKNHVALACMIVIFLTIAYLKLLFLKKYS
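Assay system – ABCG2 IgMXP3 and barcoded ABCB1 CCRF-Adr cell mix · Input – 3 million cells/mL in well · Reagent – JC-1 fluorescent substrate · Compound – single test compound dose, 6.6 µM final · Timing – 10 min exposure at 25 °C with rotation, no wash · Detection – flow cytometry of retained JC-1 fluorescence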
MEKK2wt confirm = modulators of MEK5 binding to wildtype MEKK2, confirmation, biochemical, single concentration, multiplex bead flow cytometry; shares compounds with MEKK3 PB1 HTS; AID 1892, 2009; Alexa488-MEK5 binding to MEKK2 WT; actives lie on both sides; hit rate 2.4% among 5,900; binding response (% of control), % at 10 µM; in the data active = binding response below about 16% or above about 210%; inactive = in between
MEKK2mut confirm = mutant MEKK2 PB1-MEK5 binding signal retest – biochemical, single concentration, multiplex bead flow cytometry, confirmation | percent response, % at 10 µM | hit rate 2% among 5,900 | Alexa488-MEK5 binding to MEKK2 mutant | shares compounds with MEKK3 PB1 HTS; in the data active = percent response mostly above about 71%, no sharp cut-off; inactive = mostly below about 38%;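 also: higher means compound restores mutant binding toward wildtype level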
MEKK3-MEK5 inh = MEKK3 wild-type PB1 binding to MEK5, inhibitors, confirmation, biochemical, bead multiplex flow cytometry, single concentration, wildtype; shares compounds with MEKK3 PB1 HTS; Alexa488-MEK5 binding to MEKK3; hits give low values; binding response (% of control), % at 10 µM; hit rate 1.8% among 5,900; AID 1894, 2009;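 active = binding response below 72% of control, or above a set upper limit, though filed actives all read lower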;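 also: 100% = DMSO only wells and 0% = binding blocked by excess unlabeled MEK5; lower values mean stronger disruption of MEK5 binding to MEKK3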
Active calls of the source: *; / = not tested or not shown; [ ] = remark or other dose. Compounds with a hit are over-represented: about 3.5% of the library has one in this group of screens.

SMILES | MEKK2wt PB1 HTS | ABCB1 block | MEKK3 PB1 HTS | WT yeast gro inh | MEKK2 mut-MEK5 | ABCG2 inh | MEKK2wt confirm | MEKK2mut confirm | MEKK3-MEK5 inh
Cc1cccc(N2CCN(C(=S)Nc3ccc4nc(N5CCN(C)CC5)cc(C)c4c3)CC2)c1C | 47*[inhibitor] | 1 | 30*[inhibitor] | 27 | -39 | 8 | 94 | -20 | 75
COc1ccc(NC(=O)C(NC(=O)CC2NC(=O)NC2=O)c2ccccc2)cc1 (stereo not drawn) | 106 | 0 | 155* | 7 | 0 | -1 | 103 | 1 | 100
CCCSc1nc(N)cc(=O)[nH]1 | 46*[inhibitor] | 1 | 35*[inhibitor] | 22 | -18 | 5 | 94 | -6 | 95
COc1ccc2c(-c3ccccc3)cc(SCC(N)=O)nc2c1 | 9.0*[inhibitor] | / | 105 | / | 115* | / | 101 | -1 | 99
CC1CCC2C(=O)N(c3ccc(NC4CCN(Cc5ccccc5)CC4)c([N+](=O)[O-])c3)C(=O)C2C1 (stereo not drawn) | 106 | 2 | 70*[inhibitor] | 9 | -8 | 1 | 117 | 16 | 103
FC(F)(F)c1cc(-c2ccco2)nc(NCc2cccnc2)n1 | / | 3 | / | 7 | / | 26 | / | / | /
CCC1(C)SC(N)=NN1C(C)=O (stereo not drawn) | 85 | 0 | 94 | -10 | -8 | 1 | / | / | /
CCCC(CCC)c1nc2ccncc2[nH]1 | 91 | 0 | 99 | -7 | -5 | -1 | / | / | /
O=C(CSc1nc(-c2ccccc2)nc2ccccc12)Nc1cccc(C(=O)O)c1 | 6.0*[inhibitor] | -1 | 4.0*[inhibitor] | -16 | -42 | 0 | 118 | 6 | 102
Cc1cc(C(=O)N2CCc3ccccc3C2)on1 | 95 | / | 95 | / | 0 | / | / | / | /
COc1ccc(OCC(=O)Nc2cc(-c3nn(C)c(=O)c4ccccc34)ccc2N2CCOCC2)cc1 | 92 | / | 97 | / | -2 | / | / | / | /
COc1ccccc1C(=O)Nc1ccc2c(c1)nc(CN1CCN(C(C)=O)CC1)n2C | 68 | 1 | 67*[inhibitor] | -10 | -12 | 3 | 106 | 3 | 104
COc1ccc(SC[C@H](CC(C)C)N2CCN(C)CCC2=O)cc1 | 146* | / | 128* | / | 2 | / | 113 | -1 | 103
O=C(Nc1ccc(Oc2ncnc3cc(Cl)ccc23)nc1)c1cccs1 | 93 | / | 87 | / | -17 | / | / | / | /
CN(Cc1ccccc1)CC(O)COc1ccc(CNCCCOc2cccnc2)cc1 (stereo not drawn) | 139* | 2 | 101 | 1 | 33 | 5 | 144 | 34 | 110
CCCCCCCNC(=O)C1(CC2CC(c3cccc(Br)c3)=NO2)CCNCC1 (stereo not drawn) | 191* | / | 107 | / | 23 | / | 143 | 17 | 107
CCOC(=O)N1CCN(C(=O)c2cn(CC)c3ccc(S(=O)(=O)N4CC(C)CC(C)C4)cc3c2=O)CC1 (stereo not drawn) | 100 | 0 | 103 | -3 | -1 | 0 | / | / | /
CC(C)CCn1c(=O)c2ccccc2n2c(CCC(=O)NCC3CCCO3)nnc12 (stereo not drawn) | 106 | / | 103 | / | 6 | / | / | / | /
CC(C)[C@H](NC(=O)c1ccco1)C(=O)Nc1ccc(OC(F)F)cc1 | 107 | / | 111 | / | 12 | / | / | / | /
